Bioassay records: PubChem, Broad Institute
HIV Env fusion: inhibitors of HIV-1 Env-driven cell-cell fusion, primary screen, HeLa-JRFL effector, CEM21 target cells, luciferase; inhibition, % at 12.3 µM; 360,000 compounds, 1.1% hits; AID 651610, 2012;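 active = mean replicate inhibition score of at least 50 and every replicate individually at or above 50; inconclusive = only one of the two criteria met; inactive = mean below 50 and not all replicates reaching 50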;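 note: 0% = plate neutral controls and 100% = maraviroc near 300 nM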
ERAP1 inh: human ERAP1 aminopeptidase inhibitors, primary screen, biochemical, single point, plate reader | recombinant ERAP1, Leu-AMC fluorescence, 60 min | Endoplasmic reticulum aminopeptidase 1 (Homo sapiens), Q9NZ08 | AID 652197, 2013 | 340,000 compounds, 0.15% hits | inhibition, % at 10.7 µM;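 active = mean replicate inhibition of at least 30%, or all replicates individually reaching that 30% level; inactive = mean below 30% and not every replicate reaching it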;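 note: 0% = neutral control wells and 100% = L-leucinethiol positive control wells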
Target sequence (Q9NZ08 whole entry, looked up): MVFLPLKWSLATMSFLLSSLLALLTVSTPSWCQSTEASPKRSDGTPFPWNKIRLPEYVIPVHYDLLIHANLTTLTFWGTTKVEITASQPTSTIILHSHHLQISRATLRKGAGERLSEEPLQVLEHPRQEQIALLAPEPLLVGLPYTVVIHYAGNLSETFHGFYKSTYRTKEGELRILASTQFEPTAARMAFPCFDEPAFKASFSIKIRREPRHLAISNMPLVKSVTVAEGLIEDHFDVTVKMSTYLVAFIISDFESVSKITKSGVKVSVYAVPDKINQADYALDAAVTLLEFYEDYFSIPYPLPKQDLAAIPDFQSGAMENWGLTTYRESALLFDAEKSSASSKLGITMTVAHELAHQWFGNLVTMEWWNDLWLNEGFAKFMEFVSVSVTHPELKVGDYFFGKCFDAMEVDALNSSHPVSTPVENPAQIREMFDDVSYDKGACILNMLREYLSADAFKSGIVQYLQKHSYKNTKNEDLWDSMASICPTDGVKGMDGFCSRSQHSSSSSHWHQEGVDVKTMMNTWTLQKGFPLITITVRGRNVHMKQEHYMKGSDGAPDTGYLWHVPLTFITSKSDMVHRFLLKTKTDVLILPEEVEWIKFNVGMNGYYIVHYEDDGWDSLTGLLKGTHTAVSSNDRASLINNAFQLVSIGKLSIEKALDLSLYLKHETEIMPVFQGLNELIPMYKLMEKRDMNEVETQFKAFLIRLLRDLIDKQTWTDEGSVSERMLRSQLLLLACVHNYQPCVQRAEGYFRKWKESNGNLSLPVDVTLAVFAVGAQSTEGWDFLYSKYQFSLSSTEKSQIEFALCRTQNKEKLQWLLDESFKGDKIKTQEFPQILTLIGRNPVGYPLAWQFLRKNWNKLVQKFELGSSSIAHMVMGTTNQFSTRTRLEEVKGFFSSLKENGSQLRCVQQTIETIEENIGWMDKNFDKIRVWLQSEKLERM
Wnt bcat act: Wnt/beta-catenin pathway activators, primary screen, cell-based, plate reader, single point. Wnt/beta-catenin reporter cell assay, activator. activation, % at 9.35 µM. 300,000 compounds, 1.2% hits; in the data active = activation above about 30%, passing the limit was not always enough; inconclusive = no clear call, values can overlap the other calls;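 note: 0% = neutral control wells and 100% = positive control wells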
MITF act: activators of MITF-driven TRPM1 promoter reporter, primary screen, cell-based, SK-MEL-5, luciferase, single point; 300,000 compounds, 0.75% hits; activation, % at 12.5 µM; AID 588334, 2011; SK-MEL-5 TRPM1-promoter luciferase, 24 h; % of positive control, neutral wells = 0;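 active = mean activation of at least 80% with every replicate also reaching 80%; inconclusive = mean reaches 80% but some replicate falls short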;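 note: 0% = neutral control wells and 100% = parthenolide positive control wells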
Cneo AK release: Cryptococcus neoformans cell lysis inducers, primary screen, AK release luminescence, single concentration; C. neoformans lysis, adenylate kinase release luminescence, 4 h; normalised: neutral wells 0, clomiphene wells 100; lysis activity, % at 15 µM; 360,000 compounds, 0.2% hits;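 active = mean lysis activity across replicates of at least 80%, whatever share of replicates individually reach that level; inactive = mean lysis activity below 80%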
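Signal: Adenylate kinase release luminescence | Assay system: Log-phase Cryptococcus neoformans yeast cells | Input: Cells at 5 × 10^6 per mL | Buffer or medium: Fresh YPD growth medium | Compound: Single dose | Schedule: Static 4 h at 37 °C with compound, 1 h detection | Controls: Clomiphene | Read-out: Luminescence rise reflecting yeast cell lysis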
esBAF inh: Bmi1 luciferase reporter increase in mESCs, primary screen, esBAF inhibitor project, mouse ES cells, Bmi1 luciferase knock-in, single point; 24 h; 100% = twice the neutral-well signal; reporter increase, % at 12.5 µM; 350,000 compounds, 2% hits; in the data active = activation above about 40%; inconclusive = no clear call, values can overlap the other calls;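 note: 0% = median of the plate's neutral control wells and 100% = double that signal; a rise in the Bmi1 reporter signal indicates esBAF inhibition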
* hit, by the source's call; ? = inconclusive; nt = no result given; [ ] = remark or other dose. The list is not random: actives were taken first. Their share in the collection is about 3.5%.

SMILES	HIV Env fusion	ERAP1 inh	Wnt bcat act	MITF act	Cneo AK release	esBAF inh
CN(C)S(=O)(=O)c1cc(NC(=O)COC(=O)CCc2ccccc2)ccc1Cl	10.3	-1.7	0.8	-9.9	2.9	0.6
Cc1ccc(/C=C/C(=O)c2ccccc2O)cc1	-6.7	-0.3	26.0	36.8	-2.3	nt
O=C(C[C@H]1C=C[C@H](NC(=O)NC2CCCCC2)[C@@H](CO)O1)NCc1ccc(Cl)cc1	21.5[16.7 µM]	-4.2	nt	nt	5.6	1.0
Cc1ccc(O)c(-c2cc(-c3ccc(F)cc3)no2)c1	-248.3	-4.0	43.7*	25.2	-5.4	2.4
CC(C)NC(=O)N(C)C[C@H]1Oc2c(NC(=O)Nc3ccccc3)cccc2C(=O)N([C@@H](C)CO)C[C@@H]1C	nt	-6.0	nt	nt	-2.4	2.2
COc1cccc(S(=O)(=O)N2[C@@H]3CNC[C@H]2C3c2ccc(-c3ccc(C(=O)N(C)C)cc3)cc2)c1 (some centres undefined)	nt	-0.7	nt	nt	nt	nt
COc1ccc2c3c([nH]c2c1)[C@H](CO)N(C(=O)C1CC1)CC31CN(S(C)(=O)=O)C1	nt	-0.1	nt	nt	nt	nt
Clc1ccc2nc(CSc3nc4ccccc4o3)cn2c1	-138.2	nt	58.5*	nt	-1.5	7.1
CCN(CC(O)Cn1c2ccccc2c2ccccc21)S(=O)(=O)c1ccc(C)cc1 (centres undefined)	56.4*	nt	nt	2.3	-0.9	nt
CCCCCn1c(=O)[nH]c2cc(C(=O)N3CCN(Cc4ccc5c(c4)OCO5)CC3)ccc2c1=O	67.2*	nt	-16.1	nt	18.2	-35.8
C[C@H]1CN([C@@H](C)CO)C(=O)c2cccc(NS(=O)(=O)c3ccc(F)cc3)c2O[C@@H]1CN(C)Cc1ccc(-c2ccccc2)cc1	-27.8[16.7 µM]	-1.0	nt	nt	7.6	11.2
COc1ccc2c(C)c(Cl)c(=O)oc2c1	nt	nt	nt	2.3	-1.7	-5.0
N#C[C@H]1[C@@H](c2ccccc2/C=C/c2ccccc2)[C@@H](CO)N1S(=O)(=O)c1cccc(F)c1	58.3*[16.7 µM]	-3.2	nt	nt	nt	nt
Cc1cccc(C(=O)Nc2nnc(S(=O)(=O)N3CCOCC3)s2)c1	11.2	-0.4	-0.7	21.3	2.1	9.5
CC(=O)Nc1ccc2c(c1)C(=O)N(C)[C@H]1CC[C@H](CC(=O)N3CCc4ccccc4C3)O[C@@H]1CO2	-11.0[16.7 µM]	nt	nt	nt	1.3	-1.1
O=C(NCC1CCCO1)c1cc2ccccc2o1 (centres undefined)	-14.6	-0.4	3.9	35.9	-1.8	43.7*
CO[C@H]1CN(C)C(=O)c2cc(NS(C)(=O)=O)ccc2OC[C@@H](C)N(C(=O)C2CCOCC2)C[C@H]1C	-2.9[16.7 µM]	-1.3	nt	nt	-2.5	-1.2
C[C@H]1CN([C@@H](C)CO)C(=O)Cc2cc(NC(=O)Nc3ccc(C(F)(F)F)cc3)ccc2O[C@@H]1CN(C)Cc1ccccc1	82.0*[16.7 µM]	2.0	nt	nt	-1.2	1.1
Cc1ccc(C(=O)N2CCN(Cc3ccc4c(c3)OCO4)CC2)o1	-18.2	nt	nt	-4.0	-0.9	-2.2
O=C(Cc1c(Cl)cccc1Cl)OCc1ccccn1	-70.6	0.0	-1.2	?	-2.7	48.7*
COc1ccc(C(C#N)=Cc2ccc(N(C)CCC#N)cc2)cc1	-144.4	-0.2	31.0*	nt	-9.3	77.0*
Cc1cccc(NC(=O)CCCc2ccccc2)c1	-28.8	-0.6	17.4	nt	-4.4	63.3*
C[C@H](CO)N1C[C@H](C)[C@@H](CN(C)Cc2ccc(Oc3ccccc3)cc2)Oc2ccc(NS(=O)(=O)c3cn(C)cn3)cc2CC1=O	-30.6[16.7 µM]	2.4	nt	nt	109.6*	-17.3
O=c1[nH]c2c(cnn2-c2ccc(Cl)cc2)c(=O)n1-c1cccc(Cl)c1	62.0*	5.7	8.5	1.0	nt	nt
O=C(Nc1cccc(-c2nc3ccccc3s2)c1)c1cc(-n2cnnc2)ccc1Cl	nt	nt	nt	37.7	-0.3	81.8*
SMILES	HIV Env fusion	ERAP1 inh	Wnt bcat act	MITF act	Cneo AK release	esBAF inh
Cc1ccc(O)c(N/C=C/C(=O)c2ccc(F)cc2)c1	-26.4	-1.9	-1.9	69.3	-9.6	63.3*
Cc1ccc(-c2cc(N)n(-c3ccc(C)cc3)n2)cc1	nt	nt	nt	87.3*	-0.3	46.9*
CCCCC(=O)NC(=S)Nc1cccc(NC(=O)CC)c1	-11.2	nt	0.6	-11.6	0.0	17.2
C[C@H](NC(=O)[C@@H]1[C@@H](CO)[C@@H]2Cn3c(ccc(C4=CCCCC4)c3=O)[C@H]1N2)c1ccccc1	nt	2.8	nt	nt	-0.1	0.5
Cc1cc(C)n2nc(SCC3COc4ccccc4O3)nc2n1 (centres undefined)	-161.1	nt	7.1	nt	-2.2	62.7*
O=C(NCC1CCCO1)c1cc2ccccc2cc1O (centres undefined)	-43.7	-4.5	27.7	61.5	1.0	56.9*
COc1cccc2sc(Nc3nc4ccc(NC(C)=O)cc4s3)nc12	-0.2	-2.1	8.1	-7.2	nt	47.7*
CCn1c(C(=O)OC)cc2c1ccn2-c1ccc(F)cc1	-199.8	nt	84.1*	120.5*	-3.1	71.3*
C=CCn1c(C)cc(-c2csc(NC(=O)C3=COCCO3)n2)c1C	-4.1	3.9	-13.9	119.6*	-2.1	nt
O=C(NC1CCCC1)C(c1ccncc1)N(Cc1cccs1)C(=O)c1csnn1 (centres undefined)	nt	nt	nt	nt	-0.1	0.4
Cc1ccc2c(c1)COc1c3ccc(C(=O)N[C@@H](CO)C(C)C)cc3nn1-2	-109.5	7.0	33.6*	114.1*	-16.3	73.1*
CC1=CC(C)C2(COC(c3ccc[n+](C)c3)OC2)C(C)C1 (centres undefined)	-0.8	106.5*	-2.2	-0.8	nt	nt
C[C@@H]1CN([C@H](C)CO)C(=O)c2cccc(NS(=O)(=O)c3cccs3)c2O[C@@H]1CN(C)Cc1ccc(C(F)(F)F)cc1	83.8*[16.7 µM]	-0.9	nt	nt	-6.0	-1.8
COc1ccc(CCN(C)C(=O)c2ccc(S(=O)(=O)Nc3ccccc3C)cc2)cc1OC	-11.5	-6.1	-2.3	nt	nt	nt
COc1ccc2c(c1)oc(=O)c1ccccc12	nt	-3.5	9.8	nt	0.0	41.3*
CN(C)c1ccc(/C=C/c2ccncc2)cc1	-136.2	nt	43.5*	60.3	19.4	30.2
CCCN1CCC(Oc2cccc(C(=O)NCCc3ccccc3)c2)CC1	-16.5	-3.5	14.3	43.7	-3.7	50.6*
COc1ccc(/C=C/C(=O)NC(=S)NNC(=O)c2c(-c3ccccc3)noc2C)cc1	90.6*	nt	-1.0	-6.1	-0.7	nt
C[C@@H]1CCCCO[C@H](CN(C)S(=O)(=O)c2cccs2)[C@H](C)CN([C@@H](C)CO)C(=O)c2cc(NS(C)(=O)=O)ccc2O1	3.8[16.7 µM]	-4.1	nt	nt	-1.1	3.2
Cc1ccc(S(=O)(=O)N2CCC(=O)N(C(COCc3ccccc3)Cc3ccccc3)CC2)cc1 (centres undefined)	7.3	-1.2	-1.0	5.1	0.7	5.8
